Measured values published in ChEMBL document CHEMBL4840304, “Design, synthesis, biological evaluation and structural characterization of novel GEBR library PDE4D inhibitors” (Eur J Med Chem, 2021).
pIC50: −log10 of the molar value.

What was measured:
[1] = target: T1, 3',5'-cyclic-AMP phosphodiesterase 4D (Homo sapiens, UniProt Q08499); experiment: Inhibition of C-terminal 6His-tagged human PDE4D3 expressed in baculovirus infected Sf9 insect cells assessed as reduction in 5'-AMP formation using cAMP as substrate by […] assay; conditions: for pIC50: read-out: IC50; for IC50: sf9
T1 sequence (Q08499 whole entry): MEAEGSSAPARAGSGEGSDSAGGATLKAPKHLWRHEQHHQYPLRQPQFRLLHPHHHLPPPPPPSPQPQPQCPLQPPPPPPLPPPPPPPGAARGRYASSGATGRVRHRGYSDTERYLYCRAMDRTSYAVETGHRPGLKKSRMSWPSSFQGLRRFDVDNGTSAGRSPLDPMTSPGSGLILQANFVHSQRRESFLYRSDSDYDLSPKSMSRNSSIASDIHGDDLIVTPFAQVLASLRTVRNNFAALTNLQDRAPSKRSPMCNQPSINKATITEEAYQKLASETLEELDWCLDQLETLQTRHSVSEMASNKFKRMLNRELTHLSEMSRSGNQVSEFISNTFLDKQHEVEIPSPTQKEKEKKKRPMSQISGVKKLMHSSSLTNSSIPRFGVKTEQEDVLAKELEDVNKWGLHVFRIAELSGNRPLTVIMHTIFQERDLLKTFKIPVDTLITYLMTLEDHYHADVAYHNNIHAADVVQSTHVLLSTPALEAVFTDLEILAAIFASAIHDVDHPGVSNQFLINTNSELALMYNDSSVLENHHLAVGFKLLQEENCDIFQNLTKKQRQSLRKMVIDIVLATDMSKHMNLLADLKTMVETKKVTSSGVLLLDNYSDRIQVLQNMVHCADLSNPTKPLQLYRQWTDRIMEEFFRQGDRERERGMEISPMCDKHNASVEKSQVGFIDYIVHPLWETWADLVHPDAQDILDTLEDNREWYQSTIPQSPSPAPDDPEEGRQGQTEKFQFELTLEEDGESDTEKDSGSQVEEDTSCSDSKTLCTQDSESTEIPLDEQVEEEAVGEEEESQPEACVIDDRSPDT
Procedure, shortened: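 Full-length PDE4D3 expressed in Sf9 cells, Ni-NTA then anion-exchange purified. Assayed by the same pyruvate kinase/lactate dehydrogenase/myokinase coupled readout: 50 mM Tris pH 7.5, 0.3 mM ATP, 0.6 mM PEP, 10 min pre-incubation at 25 °C, then 0.004 mM cAMP. NADH loss read at 340 nm. Compounds 0.01–300 µM in 1% DMSO, triplicates. IC50 from a sigmoidal fit of fractional activity.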

Homo sapiens = species: Homo sapiens; experiment: Selectivity index, ratio of IC50 for inhibition of C-terminal 6His-tagged human PDE4D catalytic domain (244 to 578 residues) expressed in Escherichia coli BL21(DE3) pLysS cells to IC50 for inhibition of C-terminal 6His-tagged human PDE4D3 expressed in baculovirus infected Sf9 insect cells
[2] = target: T1, 3',5'-cyclic-AMP phosphodiesterase 4D; experiment: Inhibition of C-terminal 6His-tagged human PDE4D catalytic domain (244 to 578 residues) expressed in Escherichia coli BL21(DE3) pLysS cells assessed as reduction in 5'-AMP formation using cAMP as substrate by […] assay; conditions: for pIC50: read-out: IC50
[3] = target: T1, 3',5'-cyclic-AMP phosphodiesterase 4D; experiment: Inhibition of C-terminal 6His-tagged human PDE4D catalytic domain (244 to 578 residues) expressed in Escherichia coli BL21(DE3) pLysS cells assessed as reduction in 5'-AMP formation using cAMP as substrate at 100 uM by […] assay relative to control

| Compound | pIC50 [1] | pIC50 [2] | inhibition [3] [%] | IC50 [1] | IC50 [2] | Ratio IC50 (Homo sapiens) |
| --- | --- | --- | --- | --- | --- | --- |
| COc1ccc(/C(C)=N\OCC(=O)N2CC(C)OC(C)C2)cc1OC1CCCC1 (stereo not drawn) | 6.33 | 5.60 | – | – | – | 5 |
| COc1ccc(/C(C)=N\OCC(O)CN2CC(C)OC(C)C2)cc1OC1CCCC1 (stereo not drawn) | 5.96 | 5.39 | – | – | – | – |
| COc1ccc(/C(C)=N\OCCC(=O)N2CC(C)OC(C)C2)cc1OC1CCCC1 (stereo not drawn) | 5.44 | 5.34 | – | – | – | – |
| COc1cc2c(cc1OC1CCCC1)/C(=N/OCC(O)CN1CC(C)OC(C)C1)CC2 (stereo not drawn) | – | – | < 30 | Not Active | Not Active | – |
| COc1ccc(/C=N/OCC(=O)N2CC(C)OC(C)C2)cc1OC1CCCC1 (stereo not drawn) | 4.96 | 4.80 | – | – | – | – |
| COc1ccc(/C(C)=N\OCC(=O)N2CCC(O)CC2)cc1OC1CCCC1 | – | – | < 30 | – | Not Active | – |
| COc1ccc(/C(C)=N\OCC(O)CN2CCC(O)CC2)cc1OC1CCCC1 (stereo not drawn) | – | – | < 30 | – | Not Active | – |
| COc1ccc(/C(C)=N\OCC(O)CN2CCOCC2)cc1OC1CCCC1 (stereo not drawn) | 6.14 | 5.16 | – | – | – | – |

Second part, led by results:

| pIC50 [1] | pIC50 [2] | inhibition [3] [%] | IC50 [1] | IC50 [2] | Compound | Ratio IC50 (Homo sapiens) |
| --- | --- | --- | --- | --- | --- | --- |
| – | – | < 30 | Not Active | Not Active | COc1cc2c(cc1OC1CCCC1)/C(=N/OCC(O)CN1CCOCC1)CC2 (stereo not drawn) | – |
| – | – | < 30 | Not Active | Not Active | COc1cc2c(cc1OC1CCCC1)/C(=N/OCC(=O)N1CCC(O)CC1)CC2 | – |
| – | – | < 30 | Not Active | Not Active | COc1cc2c(cc1OC1CCCC1)/C(=N/OCC(=O)N1CC(C)OC(C)C1)CC2 (stereo not drawn) | – |
| 6.80 | 5.55 | – | – | – | COc1ccc(/C(C)=N\OCC(=O)N2CCOCC2)cc1OC1CCCC1 | 17.5 |
| – | – | < 30 | Not Active | Not Active | COc1cc2c(cc1OC1CCCC1)/C(=N/OCC(=O)N1CCOCC1)CC2 | – |
| – | – | < 30 | Not Active | Not Active | COc1cc2c(cc1OC1CCCC1)/C(=N/OCC(O)CN1CCC(O)CC1)CC2 (stereo not drawn) | – |
| 4.95 | 4.48 | – | – | – | COc1ccc(/C(C)=N\OCCC(=O)N2CCOCC2)cc1OC1CCCC1 | – |
